Source: PubChem BioAssay
Compounds with a hit are over-represented: about 5.8% of the library has one in this group of screens.
IDH1 mut inh – inhibitors of IDH1 R132H reductase, primary screen, biochemical, plate reader, single point. Isocitrate dehydrogenase [NADP] cytoplasmic (Homo sapiens), O75874. diaphorase/resazurin fluorescence, 60 min. inhibition, % at 10 µM. 70,000 tested, 0.18% active. AID 624101, 2012; in the data active = inhibition above about 34%; inconclusive = no clear call, values can overlap the other calls; inactive = below about 11%;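 note: 0% = DMSO and 100% = no enzyme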
Target sequence (O75874 whole entry R132H): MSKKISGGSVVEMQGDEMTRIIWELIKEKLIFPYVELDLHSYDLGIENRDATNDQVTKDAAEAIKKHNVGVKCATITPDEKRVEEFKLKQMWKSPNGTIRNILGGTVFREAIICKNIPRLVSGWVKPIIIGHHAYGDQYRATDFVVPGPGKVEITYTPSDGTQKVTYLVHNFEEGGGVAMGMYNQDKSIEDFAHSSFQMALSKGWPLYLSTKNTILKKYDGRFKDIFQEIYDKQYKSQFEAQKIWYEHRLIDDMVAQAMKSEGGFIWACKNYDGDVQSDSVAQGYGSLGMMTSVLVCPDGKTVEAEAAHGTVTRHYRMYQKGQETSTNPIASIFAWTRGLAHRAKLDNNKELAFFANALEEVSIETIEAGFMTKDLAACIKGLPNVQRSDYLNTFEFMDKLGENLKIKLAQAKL
Pf Dd2 growth – P. falciparum Dd2 growth inhibitors, primary screen, SYBR Green fluorescence, single dose replicates | 72 h; active compounds read low | activity change, % at 10 µM | 94,000 tested, 2.3% active | AID 1159554, 2015; in the data active = activity change below about -80%; inconclusive = no clear call, values can overlap the other calls
Tcruzi prolif – T. cruzi intracellular proliferation inhibitors, primary screen, cell-based, beta-gal Tulahuen parasites, NIH3T3 host, luminescence | inhibition, % at 8.34 µM | T. cruzi beta-gal in NIH3T3, GalScreen luminescence, 90 h | 77,000 tested, 5.9% active;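 active = mean inhibition above about 93%, with at least 55% of replicates each passing it, limit read from the data, passing the limit was not always enough; inconclusive = only one of those two conditions holds; inactive = neither condition holds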
GASC1 inh – inhibitors of GASC-1 (KDM4C) histone demethylase, primary screen, biochemical, single concentration HTS; Lysine-specific demethylase 4C (Homo sapiens), Q9H3R0; GST-KDM4C 2-372, H3K9me3 peptide, LANCE TR-FRET; inhibition, % at 12.5 µM; 96,000 tested, 0.15% active;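 active = mean replicate inhibition above about 25%, with at least 55% of replicates also reaching it, limit read from the data, passing the limit was not always enough; inconclusive = only one of those two conditions met; inactive = neither condition met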
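Assay system: GST-GASC-1 enzyme fragment 2-372 | Amount: 10 nM enzyme | Medium: HEPES buffer, pH 7.5, plus ascorbate | Reagent: H3K9me3 peptide substrate, Fe(II), 2-oxoglutarate | Doses: Single-point compound screen | Incubation: 30 min demethylation and 1 h detection at room temperature | Measured by: LANCE TR-FRET, excitation 340 nm, emissions 618 and 671 nm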
An asterisk follows results filed as active; ? = inconclusive; · = not tested or not shown.

SMILES	IDH1 mut inh	Pf Dd2 growth	Tcruzi prolif	GASC1 inh
Cc1cccc(NC(=O)c2ccccc2NC(=O)COc2ccccc2)c1C	-0.3	·	·	·
COc1ccc(C#Cc2ccc([C@@H]3[C@H](CO)N4CCCCN(C(=O)Nc5ccccc5F)C[C@@H]34)cc2)cc1	·	-82.3*	38.9	-3.3
COc1ccc(-c2ccc3c(c2)[C@H]2[C@H](CCN2Cc2ccncc2)[C@@H](CO)N3)cc1	·	-82.1*	·	2.6
COc1ccc(S(=O)(=O)N(C)C[C@@H]2OCCCC[C@@H](C)Oc3ccc(NC(=O)CCC(F)(F)F)cc3C(=O)N([C@@H](C)CO)C[C@@H]2C)cc1	·	-81.3*	45.9	-0.9
COc1cccc(C#Cc2ccc3c(c2)O[C@@H](CN(C)C(=O)c2ccccn2)[C@H](C)CN([C@@H](C)CO)S3(=O)=O)c1	0.1	-83.6*	?	-2.6
C[C@@H]1CN([C@H](C)CO)S(=O)(=O)c2ccc(C#CCN(C)C)cc2O[C@@H]1CN(C)Cc1ccccc1	-0.1	-32.1	58.7	6.6
C[C@@H]1CN([C@@H](C)CO)C(=O)Cc2cc(NC(=O)Nc3ccc4c(c3)OCO4)ccc2O[C@@H]1CN(C)Cc1ccc(Oc2ccccc2)cc1	·	-4.9	3.8	-0.8
C/C=C/c1ccc2c(c1)O[C@H](CN(C)Cc1ccc(F)cc1)[C@H](C)CN([C@@H](C)CO)S2(=O)=O	-0.3	3.3	59.1	-0.6
O=C(C[C@H]1CC[C@@H]2[C@H](COC[C@@H](O)CN2C(=O)Nc2ccc3c(c2)OCO3)O1)N1CCN(c2ccccc2)CC1	·	-87.6*	·	-1.5
CCCNC(=O)N1[C@H](CO)[C@H](c2ccc(-c3ccc(C#N)cc3)cc2)[C@@H]1CNC	·	-83.5*	·	-1.3
C[C@H](CO)N1C[C@H](C)[C@H](CN(C)Cc2cccc(C(=O)O)c2)Oc2cc(C3=CCCCC3)ccc2S1(=O)=O	·	-31.4	50.4	2.3
COc1ccc(OCC(=O)Nc2cccc(Cl)c2N2CCOCC2)cc1	0.1	·	·	·
N#C[C@@H]1[C@@H](c2ccc(C3=CCCC3)cc2)[C@H](CO)N1C(=O)C1CCC1	·	30.7	77.4	4.0
C[C@@H]1CN([C@@H](C)CO)C(=O)c2c(c3ccccc3n2C)-c2ccccc2CO[C@@H]1CN(C)C(=O)[C@H](C)c1ccccc1	·	-87.5*	·	-4.4
CCCNC(=O)N1[C@H](C#N)[C@H](c2ccc(C#Cc3ccc(F)cc3)cc2)[C@H]1CO	·	-86.4*	93.0	0.2
COc1ccc(S(=O)(=O)N(C)C[C@H]2OCCCC[C@H](C)Oc3ccc(NC(=O)CCCN(C)C)cc3C(=O)N([C@H](C)CO)C[C@H]2C)cc1	·	-2.6	53.6	45.3*
Cn1c(SCC(=O)Nc2ccc(C(=O)O)cc2)nnc1-c1ccc(Br)cc1	0.2	·	·	·
Cn1c(SCC(=O)n2c3c(c4ccccc42)CCCC3)nnc1-c1cccc([N+](=O)[O-])c1	0.1	·	·	·
C[C@@H]1CCCCO[C@@H](CN(C)C(=O)Nc2ccc(C(F)(F)F)cc2)[C@@H](C)CN([C@H](C)CO)C(=O)c2cc(NC(=O)Nc3cccc4ccccc34)ccc2O1	-0.9	-21.7	·	-0.2
COc1ccc(NC(=O)C2CC=CCC2C(=O)Nc2ccccc2Cl)cc1 (stereo not given)	-0.1	·	·	·
Cc1ccc(N=C2NC(=O)CC(C(=O)Nc3ccc(Cl)cc3)S2)cc1C (stereo not given)	-0.6	·	·	·
C[C@H](CO)N1C[C@H](C)[C@@H](CN(C)C(=O)Nc2ccccc2)Oc2ccc(NC(=O)Nc3ccc4c(c3)OCO4)cc2CC1=O	1.1	6.1	6.0	4.3
COc1ccc(NC(=O)CSc2nc(C)c3c(n2)CCCC3)c([N+](=O)[O-])c1	-0.1	·	·	·
COc1ccc(S(=O)(=O)N(C)C[C@@H]2OCCCC[C@H](C)Oc3ccc(NS(=O)(=O)c4ccc(Cl)cc4)cc3C(=O)N([C@H](C)CO)C[C@@H]2C)cc1	1.5	-89.1*	·	-0.9
COC(=O)C1=CO[C@@H](OC2OC(O)C(O)C(O)C2CO)[C@H]2[C@@H]1C=CC21C=C([C@H](C)OC(=O)/C=C/c2ccc(OC3OC(CO)C(O)C(O)C3O)cc2)C(=O)O1 (stereo not given in full)	0.3	·	·	·
SMILES	IDH1 mut inh	Pf Dd2 growth	Tcruzi prolif	GASC1 inh
C[C@H](CO)N1C[C@H](C)[C@H](CN(C)S(=O)(=O)c2ccc(Cl)cc2)Oc2ccc(NC(=O)CCCCCC(=O)Nc3ccccc3N)cc2CC1=O	·	-90.9*	57.7	0.0
COc1ccc(S(=O)(=O)Nc2ccc3c(c2)C(=O)N([C@@H](C)CO)C[C@@H](C)[C@@H](CN(C)S(=O)(=O)c2ccc(Cl)cc2)OCCCC[C@H](C)O3)cc1	·	-84.9*	92.3	-0.4
CN1C(=O)c2cc(NC(=O)Cc3cccs3)ccc2OC[C@@H]2O[C@H](CC(=O)N[C@H]3CCN(Cc4ccccc4)C3)CC[C@H]21	·	·	-63.5	-0.4
COc1ccc(NC(=O)N2CCC3(CC2)CN(C(=O)C2CCC2)[C@@H](CO)c2c3c3ccc(OC)cc3n2C)cc1	·	-93.5*	·	-0.3
O=[N+]([O-])c1ccccc1/C=C/CN1CCN(CCO)CC1	-0.5	·	·	·
C[C@@H]1CN([C@@H](C)CO)C(=O)c2cccc(NS(=O)(=O)c3ccc(Cl)cc3)c2O[C@@H]1CN(C)Cc1ccc(Oc2ccccc2)cc1	1.5	-66.7	96.5	-1.7
OC[C@H]1Nc2ccc(-c3cccc(F)c3)cc2[C@H]2[C@@H]1CCN2Cc1ccc(F)cc1	·	-73.2	93.9	0.7
O=S(=O)(Cc1noc(-c2ccc(OC(F)(F)F)cc2)n1)Cc1ccco1	0.8	·	·	·
C[C@@H]1CN([C@@H](C)CO)C(=O)Cc2cc(NC(=O)C3CCCCC3)ccc2O[C@H]1CN(C)Cc1ccncc1	45.8*	-24.5	61.6	1.2
COc1ccc2c3c([nH]c2c1)[C@@H](CO)N(C(=O)Nc1ccc(F)cc1)CC31CCN(Cc2cc(-c3ccccc3)on2)CC1	·	-82.7*	·	-0.2
Cc1cccc(S(=O)(=O)N2CCCCN3[C@H](C2)[C@@H](c2ccc(-c4ccccc4)cc2)[C@@H]3CO)c1	·	-25.3	77.1	·
C[C@@H]1CN([C@H](C)CO)C(=O)c2c(c3ccccc3n2C)-c2ccccc2CO[C@@H]1CN(C)C(=O)c1cc(Cl)cc(Cl)c1	·	-92.3*	·	-1.7
CCC(=O)N1CC2(C1)CN(S(=O)(=O)c1ccccc1)[C@@H](CO)c1[nH]c3cc(OC)ccc3c12	·	-92.9*	·	-0.6
CCOc1ccc2[nH]c(C)c(CCC(C)=O)c(=O)c2c1	0.1	·	·	·
